These results are taken from ChEMBL document CHEMBL5244249, “Discovery of tofacitinib derivatives as orally active antitumor agents based on the scaffold hybridization strategy” (Eur J Med Chem, 2020).

Active and inactive are the calls of the source. No cut-off for these calls is given here.

Test [1] deals with MGC-803. Kind of test: Induction of apoptosis in human MGC-803 cells assessed as early apoptotic cells at 10 uM incubated for 24 hrs by Annexin V-FITC/PI staining based flow cytometric analysis (reference value: 3.9 %). Type of test: functional.
A further test deals with HGC-27. Kind of test: Antiproliferative activity against human HGC-27 cells assessed as inhibition of cell growth incubated for 72 hrs by MTT assay. The conditions noted are these: HGC-27, 72 h. Type of test: functional, cell-based. In a few lines:
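Antiproliferative screen in gastric cancer lines MGC-803, HGC-27 and BGC-823 by MTT assay; IC50 reported as mean ± SD.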

The test system of test [2] is MGC-803. Put plainly: Induction of apoptosis in human MGC-803 cells assessed as early apoptotic cells at 7.5 uM incubated for 48 hrs by Annexin V-FITC/PI staining based flow cytometric analysis (reference value: 2.5 %). The test is classed as functional.
The subject of test [3] is MGC-803. Put plainly: Induction of mitochondrial dysfunction in human MGC-803 cells assessed as downregulation of procaspase-7 expression at 5 to 10 uM incubated for 24 hrs by Western blot analysis. The test is classed as functional, cell-based. The conditions noted are these: dose 5-10 µM. In a few lines: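 Western blot of caspase 9, 3, 7, PARP and γH2A.X in MGC-803 lysates after 24 h exposure to 5, 7.5 or 10 μM; band quantitation; mean ± SD from three independent experiments.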

The test system of test [4] is MGC-803. Kind of test: Induction of apoptosis in human MGC-803 cells assessed as necrotic cells at 10 uM incubated for 48 hrs by Annexin V-FITC/PI staining based flow cytometric analysis (reference value: 0.3 %). Type of test: functional. (In general: In flow cytometry, cells or beads pass a laser one at a time.)

The term IC50 denotes the concentration at which inhibition is half-maximal. For `Cc1cc(N2CC[C@@H](C)[C@@H](N(C)c3ncnc4[nH]ccc34)C2)n2nc(SCc3ccc(C(F)(F)F)cc3)nc2n1`, the Activity is recorded as 12.7% in the test on MGC-803 [1], 8.8% in the test on MGC-803 [2] and 0.9% in the test with MGC-803 [4]. Further, the IC50 in the test on HGC-27 was 9.54 µM. In the test on MGC-803 [3], the outcome was Active.
